Assay results from ChEMBL document CHEMBL1926550, “Synthesis and antibacterial activity of naphthyridone derivatives containing mono/difluoro-methyloxime pyrrolidine scaffolds” (2012).

Key:
Format in all cases: functional
Klebsiella pneumoniae [1] = experiment: Antibacterial activity against Klebsiella pneumoniae 09-2 after 18 hrs by two fold serial dilution method; conditions: 09-2, 18 h
Summary of the method: (§1)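 Agar two-fold serial dilution in melted Mueller-Hinton agar, final concentrations 128 down to 0.008 μg/mL. Plates inoculated with 10⁴ cfu and incubated at 35 °C for 18 h. MIC taken as the lowest concentration giving no visible growth on the plate.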

Pseudomonas aeruginosa [2] = experiment: Antibacterial activity against Pseudomonas aeruginosa 10-3 after 18 hrs by two fold serial dilution method; conditions: 10-3, 18 h; summary of the method: as §1
Staphylococcus aureus [3] = experiment: Antibacterial activity against methicillin-sensitive Staphylococcus aureus 10-5 after 18 hrs by two fold serial dilution method; conditions: 10-5, 18 h; summary of the method: as §1
[4] = test system: Staphylococcus epidermidis; experiment: Antibacterial activity against methicillin-resistant Staphylococcus epidermidis 10-2 after 18 hrs by two fold serial dilution method; conditions: 10-2, 18 h
Summary of the method: (§2)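 Agar two-fold serial dilution in melted Mueller-Hinton agar, 128 to 0.008 μg/mL. Plates inoculated with 10⁴ cfu, incubated 35 °C for 18 h. MIC taken as lowest concentration giving no visible growth on the plate.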

Escherichia coli [5] = experiment: Antibacterial activity against Escherichia coli 09-2 after 18 hrs by two fold serial dilution method; conditions: 09-2, 18 h; summary of the method: as §1
Staphylococcus aureus [6] = experiment: Antibacterial activity against methicillin-sensitive Staphylococcus aureus 10-1 after 18 hrs by two fold serial dilution method; conditions: 10-1, 18 h; summary of the method: as §1
Staphylococcus aureus [7] = experiment: Antibacterial activity against methicillin-resistant Staphylococcus aureus 10-1 after 18 hrs by two fold serial dilution method; conditions: 10-1, 18 h; summary of the method: as §2
Enterococcus faecium [8] = experiment: Antibacterial activity against Enterococcus faecium 09-1 after 18 hrs by two fold serial dilution method; conditions: 09-1, 18 h; summary of the method: as §1
Escherichia coli [9] = experiment: Antibacterial activity against Escherichia coli 10-2 after 18 hrs by two fold serial dilution method; conditions: 10-2, 18 h; summary of the method: as §1
Staphylococcus aureus [10] = experiment: Antibacterial activity against methicillin-sensitive Staphylococcus aureus 10-4 after 18 hrs by two fold serial dilution method; conditions: 10-4, 18 h; summary of the method: as §1
Enterococcus faecalis [11] = experiment: Antibacterial activity against Enterococcus faecalis 09-2 after 18 hrs by two fold serial dilution method; conditions: 09-2, 18 h; summary of the method: as §1
Enterococcus faecalis [12] = experiment: Antibacterial activity against Enterococcus faecalis 09-1 after 18 hrs by two fold serial dilution method; conditions: 09-1, 18 h; summary of the method: as §1
Enterococcus faecium [13] = experiment: Antibacterial activity against Enterococcus faecium 09-2 after 18 hrs by two fold serial dilution method; conditions: 09-2, 18 h; summary of the method: as §1
Escherichia coli [14] = experiment: Antibacterial activity against Escherichia coli 10-3 after 18 hrs by two fold serial dilution method; conditions: 10-3, 18 h; summary of the method: as §1
Enterococcus faecium [15] = experiment: Antibacterial activity against Enterococcus faecium 09-4 after 18 hrs by two fold serial dilution method; conditions: 09-4, 18 h; summary of the method: as §1
Pseudomonas aeruginosa [16] = experiment: Antibacterial activity against Pseudomonas aeruginosa 10-2 after 18 hrs by two fold serial dilution method; conditions: 10-2, 18 h; summary of the method: as §1
Pseudomonas aeruginosa [17] = experiment: Antibacterial activity against Pseudomonas aeruginosa ATCC 27853 after 18 hrs by two fold serial dilution method; conditions: ATCC 27853, 18 h; summary of the method: as §1
Staphylococcus aureus [18] = experiment: Antibacterial activity against methicillin-sensitive Staphylococcus aureus 10-6 after 18 hrs by two fold serial dilution method; conditions: 10-6, 18 h; summary of the method: as §1
Klebsiella pneumoniae [19] = experiment: Antibacterial activity against Klebsiella pneumoniae 10-3 after 18 hrs by two fold serial dilution method; conditions: 10-3, 18 h; summary of the method: as §1
Staphylococcus aureus [20] = experiment: Antibacterial activity against methicillin-resistant Staphylococcus aureus 10-2 after 18 hrs by two fold serial dilution method; conditions: 10-2, 18 h; summary of the method: as §2
Escherichia coli [21] = experiment: Antibacterial activity against Escherichia coli 09-1 after 18 hrs by two fold serial dilution method; conditions: 09-1, 18 h; summary of the method: as §1
Klebsiella pneumoniae [22] = experiment: Antibacterial activity against Klebsiella pneumoniae 10-1 after 18 hrs by two fold serial dilution method; conditions: 10-1, 18 h; summary of the method: as §1
Enterococcus faecium [23] = experiment: Antibacterial activity against Enterococcus faecium 09-3 after 18 hrs by two fold serial dilution method; conditions: 09-3, 18 h; summary of the method: as §1
Streptococcus pneumoniae = experiment: Antibacterial activity against Streptococcus pneumoniae 10-1 after 18 hrs by two fold serial dilution method; conditions: 10-1, 18 h; summary of the method: as §1
[24] = test system: Staphylococcus epidermidis; experiment: Antibacterial activity against methicillin-sensitive Staphylococcus epidermidis 10-2 after 18 hrs by two fold serial dilution method; conditions: 10-2, 18 h; summary of the method: as §1
Enterococcus faecium [25] = experiment: Antibacterial activity against Enterococcus faecium 09-5 after 18 hrs by two fold serial dilution method; conditions: 09-5, 18 h; summary of the method: as §1
Escherichia coli [26] = experiment: Antibacterial activity against Escherichia coli 09-3 after 18 hrs by two fold serial dilution method; conditions: 09-3, 18 h; summary of the method: as §1
Escherichia coli [27] = experiment: Antibacterial activity against Escherichia coli 10-1 after 18 hrs by two fold serial dilution method; conditions: 10-1, 18 h; summary of the method: as §1
[28] = test system: Staphylococcus epidermidis; experiment: Antibacterial activity against methicillin-resistant Staphylococcus epidermidis 10-1 after 18 hrs by two fold serial dilution method; conditions: 10-1, 18 h; summary of the method: as §2
Staphylococcus aureus [29] = experiment: Antibacterial activity against methicillin-resistant Staphylococcus aureus 10-4 after 18 hrs by two fold serial dilution method; conditions: 10-4, 18 h; summary of the method: as §2
[30] = test system: Staphylococcus epidermidis; experiment: Antibacterial activity against methicillin-sensitive Staphylococcus epidermidis 10-1 after 18 hrs by two fold serial dilution method; conditions: 10-1, 18 h; summary of the method: as §1
Escherichia coli [31] = experiment: Antibacterial activity against Escherichia coli ATCC 25922 after 18 hrs by two fold serial dilution method; conditions: ATCC 25922, 18 h; summary of the method: as §1
Pseudomonas aeruginosa [32] = experiment: Antibacterial activity against Pseudomonas aeruginosa 10-1 after 18 hrs by two fold serial dilution method; conditions: 10-1, 18 h; summary of the method: as §1
Staphylococcus aureus [33] = experiment: Antibacterial activity against methicillin-sensitive Staphylococcus aureus 10-3 after 18 hrs by two fold serial dilution method; conditions: 10-3, 18 h; summary of the method: as §1
Staphylococcus aureus [34] = experiment: Antibacterial activity against Staphylococcus aureus ATCC 25923 after 18 hrs by two fold serial dilution method; conditions: ATCC 25923, 18 h; summary of the method: as §1
Enterococcus faecium [35] = experiment: Antibacterial activity against Enterococcus faecium 09-6 after 18 hrs by two fold serial dilution method; conditions: 09-6, 18 h; summary of the method: as §1
Staphylococcus aureus [36] = experiment: Antibacterial activity against methicillin-sensitive Staphylococcus aureus 10-2 after 18 hrs by two fold serial dilution method; conditions: 10-2, 18 h; summary of the method: as §1
Staphylococcus aureus [37] = experiment: Antibacterial activity against methicillin-resistant Staphylococcus aureus 10-3 after 18 hrs by two fold serial dilution method; conditions: 10-3, 18 h; summary of the method: as §2

Measured: MIC

NCC1CN(c2nc3c(cc2F)c(=O)c(C(=O)O)cn3-c2ccc(F)cc2F)C/C1=N\OCF (racemic)
0.06 µg/mL: Staphylococcus aureus [6]
32 µg/mL: Pseudomonas aeruginosa [2] | Enterococcus faecalis [11] | Enterococcus faecalis [12] | Escherichia coli [14] | Enterococcus faecium [23] | [24] | [30]
> 128 µg/mL: Klebsiella pneumoniae [1] | Escherichia coli [5] | Pseudomonas aeruginosa [16] | Escherichia coli [26]
128 µg/mL: Escherichia coli [21] | Escherichia coli [27]
0.125 µg/mL: Staphylococcus aureus [3] | Staphylococcus aureus [10] | Staphylococcus aureus [18] | Streptococcus pneumoniae | Escherichia coli [31] | Staphylococcus aureus [33]
0.5 µg/mL: Enterococcus faecium [15] | Klebsiella pneumoniae [22] | Enterococcus faecium [35]
0.25 µg/mL: Staphylococcus aureus [34]
8 µg/mL: [4]
4 µg/mL: Escherichia coli [9] | Klebsiella pneumoniae [19] | [28] | Pseudomonas aeruginosa [32] | Staphylococcus aureus [36]
16 µg/mL: Pseudomonas aeruginosa [17] | Staphylococcus aureus [20]
64 µg/mL: Staphylococcus aureus [7] | Enterococcus faecium [8] | Enterococcus faecium [13] | Enterococcus faecium [25] | Staphylococcus aureus [29] | Staphylococcus aureus [37]

NCC1CN(c2ccc3c(=O)c(C(=O)O)cn(C4CC4)c3n2)C/C1=N\OCF (racemic)
0.5 µg/mL: Klebsiella pneumoniae [22]
16 µg/mL: Enterococcus faecium [25] | [30]
0.06 µg/mL: Escherichia coli [31]
4 µg/mL: Escherichia coli [9] | Pseudomonas aeruginosa [17] | Klebsiella pneumoniae [19]
2 µg/mL: Enterococcus faecium [15] | Pseudomonas aeruginosa [32]
0.03 µg/mL: Staphylococcus aureus [6]
0.25 µg/mL: Staphylococcus aureus [10] | Streptococcus pneumoniae | Staphylococcus aureus [33] | Staphylococcus aureus [34]
32 µg/mL: Pseudomonas aeruginosa [2] | [24] | [28]
1 µg/mL: Enterococcus faecium [35]
64 µg/mL: [4] | Enterococcus faecium [8] | Enterococcus faecalis [11] | Enterococcus faecalis [12] | Enterococcus faecium [13] | Staphylococcus aureus [20] | Enterococcus faecium [23]
128 µg/mL: Staphylococcus aureus [36]
0.125 µg/mL: Staphylococcus aureus [3] | Staphylococcus aureus [18]
> 128 µg/mL: Klebsiella pneumoniae [1] | Escherichia coli [5] | Staphylococcus aureus [7] | Escherichia coli [14] | Pseudomonas aeruginosa [16] | Escherichia coli [21] | Escherichia coli [26] | Escherichia coli [27] | Staphylococcus aureus [29] | Staphylococcus aureus [37]
